Active and inactive are the calls of the source. No cut-off for these calls is given here.

The nature of series [1]: Drug uptake in human UM-UC-3 cells xenografted in SCID mouse at 50 uCi, iv administered at 24 hrs post imaging and measured at 24 to 72 post injection by PET imaging analysis. The series is classed as ADME, organism-based, UMUC3. As to conditions: in vivo. Put shortly:
(§1)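 SCID mice (3/group) with UMUC3 tumors first given 18F-FDG (50 µCi) and imaged at 110 min. At 24 h later, 124I-labelled agent given i.v. (50, 25 or 15 µCi); microPET at 24, 48, 72 h post-injection, same bed position. Injected dose checked by well gamma counter, within ±5%.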
(Xenograft models place foreign cells or tissue in a host animal.)

Series [2] in a line: Drug uptake in human UM-UC-3 cells xenografted in SCID mouse at 15 uCi, iv measured at 24 to 72 post injection by PET imaging analysis. The series is classed as ADME, organism-based, UMUC3. Conditions: in vivo. Summed up:
as §1

Series [3] deals with T-24. Kind of series: Induction of apoptosis in human T24 cells assessed as increase in apoptotic cells at 1 uM in presence of light by Annexin V/propidium iodide-stining based flow cytometry. The series is classed as functional, cell-based. In general terms: Flow cytometry measures light scatter and fluorescence of single cells or particles in a stream.
The nature of series [4]: Induction of singlet oxygen generation in deaerated toluene at 670 nm assessed as rate of singlet decay by femtosecond transient absorption spectroscopy. The series is classed as functional.
Series [5] has as its system T-24. Put plainly: Induction of apoptosis in human T24 cells assessed as increase in apoptotic cells at 100 nM in presence of light by Annexin V/propidium iodide-stining based flow cytometry. The series is classed as functional, cell-based.
Series [6] deals with T-24. Kind of series: Induction of apoptosis in human T24 cells assessed as increase in necrotic cells at 1 uM in presence of light by Annexin V/propidium iodide-stining based flow cytometry. The series is classed as functional, cell-based.
The nature of series [7]: Induction of singlet oxygen generation in deaerated toluene at 670 nm assessed as singlet decay life time by femtosecond transient absorption spectroscopy. The series is classed as functional.
In series [8] the test system is UMUC3. Put plainly: Induction of apoptosis in human UM-UC-3 cells assessed as increase in necrotic cells at 1 uM in presence of light by Annexin V/propidium iodide-stining based flow cytometry. The series is classed as functional, cell-based.
Series [9] concerns UMUC3. Put plainly: Induction of apoptosis in human UM-UC-3 cells assessed as increase in apoptotic cells at 1 uM in presence of light by Annexin V/propidium iodide-stining based flow cytometry. The series is classed as functional, cell-based.
Series [10] relates to UMUC3. Put plainly: Anti-tumor activity against human UM-UC-3 cells xenografted in SCID mouse at 0.47 umol/kg, iv in presence of 135 J/cm2 light irradiation at 24 hrs post injection and measured every day till day 60. The series is classed as functional, organism-based. Put shortly: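 UMUC-3 cells implanted in right flank of SCID mice; at 4–5 mm tumors, PS given i.v. at 0.47 µmol/kg. Tumors exposed to 665 nm light, 135 J/cm2 at 75 mW/cm2, 24 h post-injection. Tumor regrowth monitored daily; mice euthanized at >400 mm3; tumor-free status scored at day 60.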

Series [11] in a line: Induction of singlet oxygen generation assessed as energy transfer from the triplet chlorins to oxygen by femtosecond transient absorption spectroscopy. The series is classed as functional.
Series [12] deals with Epidermal growth factor receptor (Homo sapiens) (UniProt P00533). Put plainly: Inhibition of EGFR autophosphorylation at Ty1068 in human UM-UC-3 cells at 1 uM followed by PDT and measured after 24 hrs by Western blot analysis. The series is classed as cell-based. For orientation: In western blotting, separated proteins are transferred to a membrane and probed.
Series [13] in a line: Induction of singlet oxygen generation in oxygen-saturated toluene solution at 670 nm assessed as decay rate constant of triplet excited state by femtosecond transient absorption spectroscopy. The series is classed as functional.
Series [14] concerns the target Epidermal growth factor receptor (Homo sapiens) (UniProt P00533). Put plainly: Inhibition of EGFR autophosphorylation at Ty1068 in human T24 cells at 1 uM followed by PDT and measured after 24 hrs by Western blot analysis. The series is classed as cell-based.
For series [15], the system named is UMUC3. Kind of series: Induction of apoptosis in human UM-UC-3 cells assessed as increase in apoptotic cells at 100 nM in presence of light by Annexin V/propidium iodide-stining based flow cytometry. The series is classed as functional, cell-based.
Series [16] addresses Epidermal growth factor receptor (Homo sapiens) (UniProt P00533). Put plainly: Inhibition of EGFR autophosphorylation at Ty1068 in human UM-UC-3 cells at 100 nM followed by PDT and measured after 24 hrs by Western blot analysis. The series is classed as cell-based.
In series [17] the test system is UMUC3. Put plainly: Induction of apoptosis in human UM-UC-3 cells assessed as increase in necrotic cells at 100 nM in presence of light by Annexin V/propidium iodide-stining based flow cytometry. The series is classed as functional, cell-based.
A short description of series [18]: Induction of singlet oxygen generation in Ar-saturated toluene solution at 670 nm assessed as decay rate constant of triplet excited state by femtosecond transient absorption spectroscopy. The series is classed as functional.
Series [19] deals with UMUC3. Put plainly: Anti-tumor activity against human UM-UC-3 cells xenografted in SCID mouse assessed as tumor necrosis at 0.47 umol/kg, iv in presence of 135 J/cm2 light irradiation at 24 hrs post injection and measured at 72 hrs post light exposure. The series is classed as functional, organism-based.

Epidermal growth factor receptor (Homo sapiens), sequence (P00533 whole entry): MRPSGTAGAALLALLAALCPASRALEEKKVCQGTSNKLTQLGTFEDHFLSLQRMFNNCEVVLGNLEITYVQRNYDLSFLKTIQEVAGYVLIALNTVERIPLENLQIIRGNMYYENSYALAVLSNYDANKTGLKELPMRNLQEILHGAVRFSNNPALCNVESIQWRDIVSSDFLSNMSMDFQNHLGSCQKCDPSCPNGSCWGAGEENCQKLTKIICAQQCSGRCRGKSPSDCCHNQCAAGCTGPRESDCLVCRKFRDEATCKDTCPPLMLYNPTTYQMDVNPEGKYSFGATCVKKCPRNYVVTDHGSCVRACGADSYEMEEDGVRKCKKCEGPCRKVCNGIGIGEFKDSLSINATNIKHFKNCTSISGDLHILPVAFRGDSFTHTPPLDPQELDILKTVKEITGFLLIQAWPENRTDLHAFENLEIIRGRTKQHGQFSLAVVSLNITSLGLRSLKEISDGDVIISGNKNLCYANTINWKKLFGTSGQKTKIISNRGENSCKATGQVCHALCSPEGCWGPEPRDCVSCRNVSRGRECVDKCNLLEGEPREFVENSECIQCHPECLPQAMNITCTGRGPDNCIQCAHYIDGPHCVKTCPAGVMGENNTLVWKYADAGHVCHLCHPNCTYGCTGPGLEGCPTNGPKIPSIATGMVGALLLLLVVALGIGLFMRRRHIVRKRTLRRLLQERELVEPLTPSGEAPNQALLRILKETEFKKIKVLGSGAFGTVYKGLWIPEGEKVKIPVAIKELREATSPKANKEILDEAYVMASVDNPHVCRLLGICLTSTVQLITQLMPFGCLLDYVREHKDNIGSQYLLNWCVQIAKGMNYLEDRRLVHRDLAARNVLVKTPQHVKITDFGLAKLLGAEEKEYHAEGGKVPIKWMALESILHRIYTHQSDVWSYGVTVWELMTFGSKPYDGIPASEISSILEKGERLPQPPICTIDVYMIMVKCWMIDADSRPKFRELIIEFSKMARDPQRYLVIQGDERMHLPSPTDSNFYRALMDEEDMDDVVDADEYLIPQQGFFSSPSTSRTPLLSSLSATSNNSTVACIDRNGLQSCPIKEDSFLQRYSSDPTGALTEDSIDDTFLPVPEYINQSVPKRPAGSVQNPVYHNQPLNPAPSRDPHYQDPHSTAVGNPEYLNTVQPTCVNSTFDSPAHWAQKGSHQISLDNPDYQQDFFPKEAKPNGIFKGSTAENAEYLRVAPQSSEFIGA

For `CCC1=C(C)c2cc3[nH]c(cc4nc(c5c6[nH]c(cc1n2)c(C)c6C(=O)C5)[C@@H](CCC(=O)NCc1cccc(C#Cc2cccc(Nc5ncnc6cc(OCCOC)c(OCCOC)cc56)c2)c1)[C@@H]4C)c(C)c3C(C)OCc1cccc([124I])c1` (some centres undefined), the Drug uptake entry in series [1] and in [2] was “Active” in each case.
Take `CCC1=C(C)c2cc3[nH]c(cc4nc(c5c6[nH]c(cc1n2)c(C)c6C(=O)C5)[C@@H](CCC(=O)NCc1cccc(C#Cc2cccc(Nc5ncnc6cc(OCCOC)c(OCCOC)cc56)c2)c1)[C@@H]4C)c(C)c3C(C)OCc1cccc(I)c1` (some centres undefined): the outcome in [3], in [6], in series [8], in [9], in series [10] and in [15] was Active. Further, the outcome in series [17] and in [19] was Active. Moreover, the K in series [4] worked out at 7.5 ×10⁹ /s; in [11] it was 1.03 ×10¹⁰ /M/s; in series [13], 2.07 ×10⁵ /s; in series [18] it was 9.8 ×10⁴ /s. For the same compound, in [5], the result was inactive. Also, the Time in [7] came out at 133 pS. For the same compound, the inhibition entry in [12], in series [14] and in series [16] was “Active” each time.

(Values after ChEMBL document CHEMBL4400542, “Epidermal Growth Factor Receptor-Targeted Multifunctional Photosensitizers for Bladder Cancer Imaging and Photodynamic Therapy” (J Med Chem, 2019).)
